# Test results reported in ChEMBL document CHEMBL2424619, “Small-molecule ligands of methyl-lysine binding proteins: optimization of selectivity for L3MBTL3” (J Med Chem, 2013).
# What was measured:
# [1] = target: PHD finger protein 23 (Homo sapiens, UniProt Q9BUL5); assay: Inhibition of PHF23 (unknown origin) after 30 mins by AlphaScreen assay
# In short: (§1)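 AlphaScreen competition with histone peptide. Compounds in 3-fold, 10-point dilutions, top 10 or 30 μM; buffer 20 mM Tris pH 8.0, 25 mM NaCl, 2 mM DTT, 0.05% Tween-20. Protein-peptide mix 30 min RT, then streptavidin donor plus nickel-chelate acceptor beads (GST acceptor beads for GST-tagged PHF23, JARID1A) 30 min RT dark. Protein-free His6-biotin peptide counterscreen.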
# [2] = target: T1, Lethal(3)malignant brain tumor-like protein 3 (Homo sapiens, UniProt Q96JM7); assay: Inhibition of L3MBTL3 (unknown origin) after 30 mins by AlphaScreen assay; in short: as §1
# T1 sequence (Q96JM7 whole entry): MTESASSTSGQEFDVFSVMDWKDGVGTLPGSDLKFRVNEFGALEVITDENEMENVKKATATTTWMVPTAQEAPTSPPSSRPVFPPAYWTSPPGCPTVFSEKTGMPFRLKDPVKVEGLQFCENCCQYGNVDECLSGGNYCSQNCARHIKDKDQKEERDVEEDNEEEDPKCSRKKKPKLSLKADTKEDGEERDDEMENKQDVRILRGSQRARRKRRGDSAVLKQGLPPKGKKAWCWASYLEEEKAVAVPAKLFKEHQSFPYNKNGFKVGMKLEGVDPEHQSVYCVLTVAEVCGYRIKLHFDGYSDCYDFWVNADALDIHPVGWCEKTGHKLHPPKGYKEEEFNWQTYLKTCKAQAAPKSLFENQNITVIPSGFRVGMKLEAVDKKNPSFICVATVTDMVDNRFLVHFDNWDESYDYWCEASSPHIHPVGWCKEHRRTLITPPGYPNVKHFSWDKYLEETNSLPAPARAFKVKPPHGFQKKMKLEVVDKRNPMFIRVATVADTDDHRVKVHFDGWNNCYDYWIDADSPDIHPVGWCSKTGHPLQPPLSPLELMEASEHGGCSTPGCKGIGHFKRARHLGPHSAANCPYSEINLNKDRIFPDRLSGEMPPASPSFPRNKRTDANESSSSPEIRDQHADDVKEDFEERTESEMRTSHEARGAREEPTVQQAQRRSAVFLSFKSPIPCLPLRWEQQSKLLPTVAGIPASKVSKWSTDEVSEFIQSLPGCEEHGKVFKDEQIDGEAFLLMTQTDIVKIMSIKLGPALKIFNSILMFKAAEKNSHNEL
# [3] = target: T1, Lethal(3)malignant brain tumor-like protein 3; assay: Inhibition of L3MBTL3 (unknown origin) using H4K20me2 as substrate after 30 mins by LNCE-TR-FRET assay
# [4] = target: T2, Scm-like with four MBT domains protein 1 (Homo sapiens, UniProt Q9UHJ3); assay: Inhibition of SFMBT1 (unknown origin) after 30 mins by AlphaScreen assay
# T2 sequence (Q9UHJ3 whole entry): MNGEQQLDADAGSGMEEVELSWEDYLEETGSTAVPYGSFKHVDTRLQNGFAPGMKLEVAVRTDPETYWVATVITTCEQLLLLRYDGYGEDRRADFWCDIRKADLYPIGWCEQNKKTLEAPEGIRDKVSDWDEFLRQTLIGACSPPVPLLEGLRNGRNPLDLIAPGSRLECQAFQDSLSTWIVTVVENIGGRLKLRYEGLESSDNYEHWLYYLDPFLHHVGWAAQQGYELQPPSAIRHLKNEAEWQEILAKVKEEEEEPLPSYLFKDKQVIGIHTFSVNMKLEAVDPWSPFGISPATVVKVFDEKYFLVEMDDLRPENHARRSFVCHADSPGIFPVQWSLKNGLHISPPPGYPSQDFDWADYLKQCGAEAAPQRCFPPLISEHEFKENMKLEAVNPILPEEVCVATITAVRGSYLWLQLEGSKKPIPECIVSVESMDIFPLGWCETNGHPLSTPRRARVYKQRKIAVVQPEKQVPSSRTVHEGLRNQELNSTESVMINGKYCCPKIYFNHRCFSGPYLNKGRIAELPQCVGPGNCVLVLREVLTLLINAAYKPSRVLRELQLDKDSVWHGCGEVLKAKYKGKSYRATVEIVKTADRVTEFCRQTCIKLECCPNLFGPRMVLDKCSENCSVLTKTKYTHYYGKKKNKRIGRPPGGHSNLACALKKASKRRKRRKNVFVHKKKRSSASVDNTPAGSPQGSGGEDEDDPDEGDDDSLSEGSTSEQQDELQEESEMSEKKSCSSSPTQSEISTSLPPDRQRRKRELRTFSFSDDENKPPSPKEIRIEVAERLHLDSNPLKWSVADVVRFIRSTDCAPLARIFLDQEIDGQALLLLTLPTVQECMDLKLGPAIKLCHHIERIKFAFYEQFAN
# In short: as §1, with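 “dark. […]” for “dark.”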
# [5] = target: T3, E3 ubiquitin-protein ligase UHRF1 (Homo sapiens, UniProt Q96T88); assay: Inhibition of UHRF1 (unknown origin) after 30 mins by AlphaScreen assay
# T3 sequence (Q96T88 whole entry): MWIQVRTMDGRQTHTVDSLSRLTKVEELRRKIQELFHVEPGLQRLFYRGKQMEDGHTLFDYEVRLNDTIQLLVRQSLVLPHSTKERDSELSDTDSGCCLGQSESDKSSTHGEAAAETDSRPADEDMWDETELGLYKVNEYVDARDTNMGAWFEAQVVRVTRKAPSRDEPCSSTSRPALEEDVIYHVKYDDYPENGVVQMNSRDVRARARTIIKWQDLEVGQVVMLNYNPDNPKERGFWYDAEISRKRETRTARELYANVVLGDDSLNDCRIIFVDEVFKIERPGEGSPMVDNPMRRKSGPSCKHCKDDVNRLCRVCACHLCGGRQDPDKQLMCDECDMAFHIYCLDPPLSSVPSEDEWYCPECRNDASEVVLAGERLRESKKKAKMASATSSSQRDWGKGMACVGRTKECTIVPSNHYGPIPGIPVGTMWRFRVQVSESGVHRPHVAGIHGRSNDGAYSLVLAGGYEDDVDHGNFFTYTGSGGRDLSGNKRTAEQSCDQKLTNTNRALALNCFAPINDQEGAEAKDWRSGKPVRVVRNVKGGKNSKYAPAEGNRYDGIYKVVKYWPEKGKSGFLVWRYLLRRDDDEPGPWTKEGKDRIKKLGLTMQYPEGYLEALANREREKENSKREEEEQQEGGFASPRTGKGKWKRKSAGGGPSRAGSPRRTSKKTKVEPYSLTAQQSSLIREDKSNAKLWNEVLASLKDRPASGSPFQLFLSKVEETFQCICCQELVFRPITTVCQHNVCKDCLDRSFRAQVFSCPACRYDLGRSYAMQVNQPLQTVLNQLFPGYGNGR
# In short: as §1, with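 “dark. […]” for “dark.”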
# Sequence of PHD finger protein 23 (Q9BUL5 whole entry): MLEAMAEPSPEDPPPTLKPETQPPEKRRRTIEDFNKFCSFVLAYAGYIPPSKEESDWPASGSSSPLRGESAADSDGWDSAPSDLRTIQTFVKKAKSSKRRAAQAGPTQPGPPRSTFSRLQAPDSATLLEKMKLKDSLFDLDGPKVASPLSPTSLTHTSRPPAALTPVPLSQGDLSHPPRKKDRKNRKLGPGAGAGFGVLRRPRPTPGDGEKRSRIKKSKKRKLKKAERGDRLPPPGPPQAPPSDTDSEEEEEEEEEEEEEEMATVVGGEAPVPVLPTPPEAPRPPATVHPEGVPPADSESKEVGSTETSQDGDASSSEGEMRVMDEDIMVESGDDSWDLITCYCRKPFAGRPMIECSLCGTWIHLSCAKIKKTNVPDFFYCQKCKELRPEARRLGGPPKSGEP
Compound,IC50 [1] [µM],IC50 [2] [µM],IC50 [3] [µM],IC50 [4] [µM],IC50 [5] [µM]
O=C(c1ccc(C(=O)N2CCC(N3CCCCC3)CC2)cc1)N1CCC(N2CCCCC2)CC1,> 10,> 10,> 10,> 10,> 10
O=C(c1c(F)c(F)c(C(=O)N2CCC(N3CCCC3)CC2)c(F)c1F)N1CCC(N2CCCC2)CC1,> 10,0.21,0.13,> 10,> 10
C[N+]1(C2CCN(C(=O)c3ccc(C(=O)N4CCC(N5CCCC5)CC4)cc3)CC2)CCCC1,> 10,0.14,0.081,> 10,> 10
O=C(c1ccc(C(=O)N2CC3(CCNC3)C2)cc1)N1CCC(N2CCCC2)CC1,> 10,3.6,2.7,> 10,> 10
O=C(c1ccc(C(=O)N2CCC(C3CCCN3)CC2)cc1)N1CCC(C2CCCN2)CC1 (configuration not stated),> 10,0.64,0.8,> 10,> 10
O=C(c1ccc(C(=O)N2CCC(N3CCCC3)CC2)c(NCc2ccccc2)c1)N1CCC(N2CCCC2)CC1,> 10,0.039,0.05,> 10,> 10
CN(C)C1CCN(C(=O)c2ccc(C(=O)N3CCC(N4CCCC4)CC3)cc2)CC1,> 10,0.31,0.18,> 10,> 10
O=C(c1ccc(C(=O)N2CC3CNCC3C2)cc1)N1CCC(N2CCCC2)CC1 (configuration not stated),> 10,3.1,3.5,> 10,> 10
O=C(c1ccc(C(=O)N2CCC3(CCNC3)CC2)cc1)N1CCC(N2CCCC2)CC1,> 10,0.56,0.62,> 10,> 10
O=C(c1ccc(C(=O)N2CCC(N3CCCC3)CC2)c(Br)c1)N1CCC(N2CCCC2)CC1,> 10,0.12,0.074,> 10,> 10
CN1CCCC1C1CCN(C(=O)c2ccc(C(=O)N3CCC(C4CCCN4C)CC3)cc2)CC1 (configuration not stated),> 10,1.7,1.9,> 10,> 10
O=C(c1ccc(C(=O)N2CCC(N3CCCC3)CC2)cc1)N1CCC(C2CCCN2)CC1 (configuration not stated),> 10,0.12,0.092,> 10,> 10
CCN1Cc2ccc(NC(=O)c3ccc(C(=O)N4CCC(C5CCCN5)CC4)c(Nc4ccccc4)c3)cc2C1 (configuration not stated),> 10,,,> 10,> 10
O=C(c1ccc(C(=O)N2CCC(N3CCCC3)CC2)cc1)N1CCC(C2CCCCC2)CC1,,2.4,1.6,> 10,> 10
